This note sets out measurements from the EternaBench riboswitch data.

This data set relates to MS2 coat protein. The experiment in a line: apparent Kd, MS2 coat protein; higher = weaker binding; RNA-MaP array; FMN 200 µM where present. The procedure, abridged:
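On Illumina sequencing-chip clusters, designs were transcribed by stalled E. coli RNA polymerase and titrated with SNAP-549-labelled MS2 coat protein (0.7 or 1.5 nM, doubling to 3 µM), without and then with constant ligand, in 100 mM Tris-HCl pH 7.5, 80 mM KCl, 4 mM MgCl2, BSA, DTT, yeast tRNA and Tween-20. Apparent Kd is the median of filtered per-cluster curve fits to green signal normalised to red-channel RNA signal and control-cluster median Fmax.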

Setting [1] is: designed as: OFF switch for flavin mononucleotide, no ligand.
[2] abbreviates: ligand present: flavin mononucleotide, designed as: OFF switch for flavin mononucleotide.
[3] abbreviates: designed as: ON switch for flavin mononucleotide, no ligand.
The mark [4] stands for this setting: ligand present: flavin mononucleotide, designed as: ON switch for flavin mononucleotide.

Regarding “CGCGCGCGUGUUAGGAUAUAUGUGUGUGGUUAUUUAUAGAAGGGACAUGAGGAUCACCCAUGUGUGUGGGCGCG”, the “apparent Kd” value runs as follows: under setting [1], 0.52 µM; under setting [2], 0.489 µM.
Taken in the same sequence, the figures for “CCACUCGGUGAGAAGGCGCCGGCGUCCGCGAGGCGAGGAUAUCACAUGAGGAUCACCCAUGUGGGCAUGAAGAUUGCCACUAGG” were 0.0613 µM and 0.152 µM.
In the same order, the values of “AAUUCGUCAGGAUAUGCAUGUAGUUGCUACAUUUCGCCGUUGCAGAAGGGACAUGAGGAUCACCCAUGUAAGUC” are 0.0331 µM and 0.0343 µM.
For the sequence “GGACGUCACAUUUACAUGAGGAUCACCCAUGUCUCUUGAUAUGAGGAUAUGUAUACGAAUCGUAUACAGAAGGCAUGGACGUCC”, the “apparent Kd” value worked out at 0.0717 µM under setting [3] and 0.0298 µM under setting [4].
As for “ACUUUACGAGGAUAUACUGUCGGGCCUCGGGCGUACAUGCGACAUGAGGAUCACCCAUGUAGAAGGCGUUUACU”, the “apparent Kd” value came out at 0.0331 µM under setting [1] and 0.119 µM under setting [2].
Turning to “GGGUUCAUGUAAGGAUAUGUAUUGUUAAUCGGAGCAGAAGGUACAUGAGGAUCACCCAUGUCAACCUAGAGCAAGGCUUCUUAG”, the “apparent Kd” value by setting is: under setting [1], 0.0197 µM; under setting [2], 0.058 µM.
Taken in the same sequence, the figures for “AAAAAGGGAGGAUAUACAUGAGGAUCACCCAUGUAUCAGACGAAAAAGAGUCUGAAGUGUAGAAGGCCCAAAAA” were 0.0183 µM and 0.0274 µM.
Consider “UUGAAUUGAAACAUGAGGAUCACCCAUGUGUCAUAAUUGACAUAGGAUAUGUUUAUACUUUUAAAAUAGAAGGAUGACGAUACU”, for which the “apparent Kd” value came to 0.0138 µM under setting [3] and 0.0118 µM under setting [4].
With “UUAGUUACGGGAGGAUAUGUCACCCUGGGUCACAUGAGGAUCACCCAUGUGACAGAAGGCCCAAUUAUGGUGCCCAGGGCGCCU”, the “apparent Kd” value turned out to be 0.00584 µM under setting [1] and 0.0228 µM under setting [2].
In the same order, the values of “UUGUUAUGUGUAGGAUAUGCAUAUUAUUAUUAUGCAGAAGGACAUGAGGAUCACCCAUGUAUAUUAUUAUUAUAUAUUAUAUAU” are 0.0287 µM and 0.037 µM.
“AAAAGAACGGCAGGAUAUGCAAGCACUGACCUCCCAAAAUAAAGAAACAUGAGGAUCACCCAUGUGCAGAAGGGCCAAAAGUGC”: the “apparent Kd” value by setting is: under setting [1], 0.0136 µM; under setting [2], 0.0123 µM.
For “GGUACUCAAAGAGUAUCAAUACGAACAUGAGGAUCACCCAUGUAGGAUAUGCUACUCAAAGAGUAGCAGAAGGACAUGUGCCUA”, the “apparent Kd” value by setting is: under setting [1], 0.0162 µM; under setting [2], 0.0913 µM.
As for “GGAUGACAAAGUCAUCCUAAACGAACAUGAGGAUCACCCAUGUAGGAUAUGCUUCUCAAAGAGAAGCAGAAGGACAUGUGCCUU”, the “apparent Kd” value reads like this: under setting [1], 0.0351 µM; under setting [2], 0.276 µM.
As to “UUCGAACAAGUCAGGAUAUGGUUAUUGGUGUGUGACUAGAAGGGACAUGAGGAUCACCCAUGUGCACCUACCAU”, the “apparent Kd” value runs as follows: under setting [1], 0.016 µM; under setting [2], 0.0167 µM.
In the same order, the values of “AGCUGUGGCCGAGGAUAUCUAAAACCUCAAAACGAAAUAUAAUCGAACAUGAGGAUCACCCAUGUAGAGAAGGCGGUCUCAGCA” are 0.27 µM and 0.514 µM.
On to “UGGUACUAGGGAGGAUAUGGGAAGAUACAUGAGGAUCACCCAUGUUUAAGAAUGCCGAGAGUCAACUAGAAGGCCCUAGUACCU”, for which the “apparent Kd” value is, setting by setting: under setting [3], 0.18 µM; under setting [4], 0.0203 µM.
With “UGCAUACAUGAGGAUCACCCAUGUCAACUUAGUCGAGGAUAUGGGCAGCCCUGAGGCGAACCAGAAGGCGAAUUGU”, the “apparent Kd” value amounted to 0.0735 µM under setting [3] and 0.0264 µM under setting [4].
Turning to “CUGGUUGUCGAGGAUAUGCACCAGCUCACUGACGCAGAAGGCGACACAUGAGGAUCACCCAUGUCAGUUCGCGU”, the “apparent Kd” value under setting [1] was determined as 0.0169 µM and the “apparent Kd” value under setting [2] is 0.0189 µM.
In the case of “GUGGCCUAGGCACAGGAUAUGUUGCUCGUAACAUGAGGAUCACCCAUGUGCCUAUGAGAUUUAAUGCAGAAGGGUGCACGCCACG”, the “apparent Kd” value reads like this: under setting [3], 0.173 µM; under setting [4], 0.0171 µM.
Take “CUGGUGUGAGGAUAUCAGGACACGCCCGCGGACGUGUCAAAUGAGAAGGCACAUGAGGAUCACCCAUGUGGGAC”: the “apparent Kd” value under setting [1] was determined as 0.0334 µM and the “apparent Kd” value under setting [2] worked out at 0.166 µM.
Turning to “ACAUACUUUCGAGGAUAUCGGUGAUAAAUUUUACGAGAAGGCGAUAAAAGAUAUAAUCUUAUAGACAUGAGGAUCACCCAUGUA”, the “apparent Kd” value under setting [3] was found to be 0.0305 µM and the “apparent Kd” value under setting [4] was determined as 0.0273 µM.
As for “AUGCUUAUCGAAGGAUAUGGUUACAUGAGGAUCACCCAUGUUAUGAUUGGUUACUUGUUUAGUUUCCAGAAGGUCGAUUAGUUA”, the “apparent Kd” value under setting [1] was determined as 0.0588 µM and the “apparent Kd” value under setting [2] was 0.225 µM.
In the same order, the values of “GGAUGACAAAGUCAUCCAAAUCGAACAUGAGGAUCACCCAUGUAGGAUAUCCUACUGAAACAGUAGGAGAAGGACAUGUGCUUU” are 0.0529 µM and 0.157 µM.
Consider “CAAUUCCGAGGAUAUACAUGAGGAUCACCCAUGUCGGGCCUCAGCGUUUAGCGCGUAAGUAGAAGGUGGGUUUC”, for which the “apparent Kd” value runs as follows: under setting [1], 0.0305 µM; under setting [2], 0.0411 µM.
Taken in the same sequence, the figures for “GGCUCCGCUCGAGGAUAUAGCUGCAUGUAGUGUCCUGAGGCACAUGAGGAUCACCCAUGUGUAGGCUAGAAGGCGACGGACACU” were 0.00881 µM and 0.0262 µM.
Turning to “GUACUGUAGUGAGGAUAUACGAGAUCGAUAGAUCGGCGAUCCAAUAAUACAUGAGGAUCACCCAUGUAGAAGGCACUUCAGUAC”, the “apparent Kd” value came out at 0.00707 µM under setting [1] and 0.099 µM under setting [2].
Taken in the same sequence, the figures for “CAGUAUAACGAAGGAUAUGGAUACAUGAGGAUCACCCAUGUAUUUUUUGUGAUUUUAAAAUUGAUCCAGAAGGUCGUAUAACUG” were 0.0311 µM and 0.0292 µM.
As for “GUGUGAAUAAGAGGAUAUAUACAACAUGAGGAUCACCCAUGUACCCGUGUAGUAGAAGGUUUGUUUUUAUAUAAUAUUAUAUUU”, the “apparent Kd” value reads like this: under setting [3], 0.0274 µM; under setting [4], 0.0227 µM.
“AGCAUGUGAGGAUAUGCAGUUGACCGGUACGCCCAGUCAGGGCAGAAGGCACAUGAGGAUCACCCAUGUGAUAG”: the “apparent Kd” value was found to be 0.0447 µM under setting [1] and 0.122 µM under setting [2].
“GGAAUAGCAUGAGGAUAUGCUGGAGUUUAGACAGCAGAAGGCAUGUCAUAAGACAUGAGGAUCACCCAUGUAAUUACAAUACCA”: the “apparent Kd” value runs as follows: under setting [3], 0.102 µM; under setting [4], 0.0117 µM.
In the case of “GACAUGUGAGGAUAUCUGAUGUCUAACUUCGGUUAGACAUCAGAGAAGGCACAUGAGGAUCACCCAUGUCUGUC”, the “apparent Kd” value was found to be 0.194 µM under setting [1] and 0.232 µM under setting [2].
Taken in the same sequence, the figures for “GUUCUGCCUCCUGCCGGAACAUGAGGAUCACCCAUGUUGCCUGAGGAUAUCCUAUGGCGCCCACAGGAGAAGGCGGGCAACAUA” were 0.0381 µM and 0.233 µM.
Take “UGGUACCAGGGAGGAUAUGGGAAGAUACAUGAGGAUCACCCAUGUUUAAGAAUGCCGAGAGGCAACUAGAAGGCCCUAGUACCU”: the “apparent Kd” value by setting is: under setting [3], 0.338 µM; under setting [4], 0.019 µM.
On to “UGGUACAUGGGAGGAUAUCAUGUGGACACAUGAGGAUCACCCAUGUCGAUGGAGACAUCGGAGAUUGAGAAGGCCCAUGUACCU”, for which the “apparent Kd” value is 0.39 µM under setting [3] and 0.0127 µM under setting [4].
Taken in the same sequence, the figures for “GCAGCACUGUAGUACAUGAGGAUCACCCAUGUCGAUUGUUAUGAGGAUAUGCAUCGUAUGAAGAUGCAGAAGGCAUUGUGCUGC” were 0.00522 µM and 0.00504 µM.
In the same order, the values of “UUACCUCAUGAGAAGGACAUGAGGAUCACCCAUGUAGGAUAUCGUGGAAGACAGGUAUUGAAUCUUCGGAUUCAAUACCUGUCU” are 0.331 µM and 0.0171 µM.
As for “AUCAGCUCGUCAGGAUAUACGUCACUGCGUCAGCAGUGUGGUAAGAUCACAUGAGGAUCACCCAUGUAGAAGGGACGAGCAGAU”, the “apparent Kd” value was 0.0137 µM under setting [1] and 0.262 µM under setting [2].
“AAAGGACGAGGAUAUACAUGAGGAUCACCCAUGUAAAAAACAUAAUAAAAGAACUUAUGUAGAAGGCGUCCAAA”: the “apparent Kd” value runs as follows: under setting [1], 0.0586 µM; under setting [2], 0.336 µM.
For the sequence “UUUUUAGCAGGAUAUAUCCACGACUACAUGAGGAUCACCCAUGUGGCCGCUUGAAGUUGUAUAGAAGGGCUUUUUU”, the “apparent Kd” value under setting [1] worked out at 0.0248 µM and the “apparent Kd” value under setting [2] was found to be 0.0234 µM.
Taken in the same sequence, the figures for “ACAUGAUAUGUAGGAUAUCACAUUAAUUGUUUAAUAAUUGAAUUUAGGAUUUGAGAAGGACAUUUACAUGAGGAUCACCCAUGU” were 0.0169 µM and 0.0127 µM.
Consider “AUAAAACAUGAGGAUCACCCAUGUAGACACGAUGGAGGAUAUACUAGAUCGAAAGAUCUAGUAGAAGGCCGACGUA”, for which the “apparent Kd” value is 0.0213 µM under setting [3] and 0.0228 µM under setting [4].
In the same order, the values of “UGGUACAUGGGAGGAUAUGGGAAGUUAACAUGAGGAUCACCCAUGUUUGCCGAAAGGCAAAAGAACUAGAAGGCCCAUGUACCU” are 0.0231 µM and 0.0164 µM.
Take “AUAUAUAUAAGGAAGGAUAUCUUAGAAAAAACAUGAGGAUCACCCAUGUAAAUAAAGAAUAAAUGGGAGAAGGUCCAUAUAUAUA”: the “apparent Kd” value under setting [3] is 0.0301 µM and the “apparent Kd” value under setting [4] was 0.0163 µM.
With “CCUCGACAUGAGGAUCACCCAUGUCAGGAUAUUGUGUAUCGGGUUUUUUACGGAAAGGCGAGAAGGGAUGUGUG”, the “apparent Kd” value was determined as 0.0184 µM under setting [1] and 0.0169 µM under setting [2].
Taken in the same sequence, the figures for “ACAGUUCUGCAAGGAUAUCGUUCUAGUUUAGUACGAGAAGGUGCUUUAGUUUUUUCUUUGUGUUGACAUGAGGAUCACCCAUGU” were 0.0234 µM and 0.0152 µM.
Consider “ACAUACAUUCGAGGAUAUCGGUGAACAAAUUAACGAGAAGGCGAUAUAAUGUUUAAUCUUAUAAACAUGAGGAUCACCCAUGUA”, for which the “apparent Kd” value under setting [3] is 0.0685 µM and the “apparent Kd” value under setting [4] worked out at 0.028 µM.
In the case of “AGUCAUUUACAGAAGGGUAGUUGGGUUAUACAUGAGGAUCACCCAUGUUUUACAGGAUAUGUGUUUUGUUACUAUUAAAGUUCA”, the “apparent Kd” value under setting [1] was 0.0657 µM and the “apparent Kd” value under setting [2] was 0.12 µM.
On to “AGGGAGUUAGGAUAUGCUGCUCGUCACUUGCGUGAUGAGUAGCAGAAGGAACAUGAGGAUCACCCAUGUAAAGA”, for which the “apparent Kd” value by setting is: under setting [1], 0.0348 µM; under setting [2], 0.0288 µM.
